In ChEMBL document CHEMBL5724801, “EUbOPEN Chemogenomics Library - Multiplex” (2024):
“And” between values parts separate entries of the source, which are not always exact repeats. Equal entries are not always repeated.

Tested on: HEK-293T
Experiment: Multiplex assay against HEK293T
Type: toxicity, cell-based
Details: human
Procedure, shortened: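 Live cells carried four stains from seeding: Hoechst33342, BioTracker Green Microtubule Cytoskeleton Dye, MitoTracker Red and Annexin V Alexa Fluor 680. They were imaged on a CQ1 microscope at 37°C and 5% CO2 after compound addition. Using CellPathfinder machine-learning gating, cells were split into Hoechst high-intensity objects or normal cells, normal cells into healthy, pyknosed or fragmented nuclei, and pyknosed cells into mitotic or apoptotic; tubulin, mitochondrial-mass and membrane-permeability phenotypes are per cents of healthy-nucleus cells.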

[1] = 12 h, 1 µM, compound concentration 1 uM
[2] = 12 h, 10 µM, compound concentration 10 uM
[3] = 24 h, 1 µM, compound concentration 1 uM
[4] = 24 h, 10 µM, compound concentration 10 uM
[5] = 48 h, 1 µM, compound concentration 1 uM
[6] = 48 h, 10 µM, compound concentration 10 uM

Structure (SMILES): COc1cc(/C=C(\C#N)C(=O)Nc2nnc(C(F)(F)F)s2)ccc1OCc1ccc(C(F)(F)F)cc1C(F)(F)F
- Population Apoptotic (%) [1]: 10% and 12.9%
- Population Fragmented Nuclei (%) [1]: 2.37% and 4.7%
- Population Hoechst High Intensity Objects (%) [1]: 0.67% and 0%
- Population Membrane Permeable-Phenotype (%) [1]: 0%
- Population Mitochondria Different-Phenotype (%) [1]: 45.57% and 22.22%
- Population Mitotic Cells (%) [1]: 90% and 87.1%
- Population Normal (%) [1]: 99.33% and 100%
- Population Pyknosed Nuclei (%) [1]: 44.07% and 83.22%
- Total Cell Count [1]: 297 and 149
- Population Apoptotic (%) [2]: 7.56% and 15.32%
- Population Fragmented Nuclei (%) [2]: 3.37% and 4.96%
- Population Hoechst High Intensity Objects (%) [2]: 0%
- Population Membrane Permeable-Phenotype (%) [2]: 0%
- Population Mitochondria Different-Phenotype (%) [2]: 33.93% and 13.04%
- Population Mitotic Cells (%) [2]: 92.44% and 84.68%
- Population Normal (%) [2]: 100%
- Population Pyknosed Nuclei (%) [2]: 40.07% and 78.72%
- Total Cell Count [2]: 297 and 141
- Population Apoptotic (%) [3]: 13% and 14.66%
- Population Fragmented Nuclei (%) [3]: 1.79% and 2.79%
- Population Healthy Nuclei (%) [3]: 75.89% and 32.4%
- Population Hoechst High Intensity Objects (%) [3]: 0.22% and 0%
- Population Membrane Permeable-Phenotype (%) [3]: 1.18% and 0%
- Population Mitochondria Different-Phenotype (%) [3]: 13.82% and 22.41%
- Population Mitotic Cells (%) [3]: 87% and 85.34%
- Population Normal (%) [3]: 99.78% and 100%
- Population Pyknosed Nuclei (%) [3]: 22.32% and 64.8%
- Population Tubulin-Different-Phenotype (%) [3]: 11.47% and 13.79%
- Total Cell Count [3]: 449 and 179
- Population Apoptotic (%) [4]: 11.22% and 19.54%
- Population Fragmented Nuclei (%) [4]: 0.62% and 1.78%
- Population Healthy Nuclei (%) [4]: 79% and 46.75%
- Population Hoechst High Intensity Objects (%) [4]: 0% and 0.59%
- Population Membrane Permeable-Phenotype (%) [4]: 0.79% and 1.27%
- Population Mitotic Cells (%) [4]: 88.78% and 80.46%
- Population Normal (%) [4]: 100% and 99.41%
- Population Pyknosed Nuclei (%) [4]: 20.37% and 51.48%
- Population Tubulin-Different-Phenotype (%) [4]: 9.47% and 5.06%
- Total Cell Count [4]: 481 and 170
- Population Apoptotic (%) [5]: 10.37% and 13.92%
- Population Fragmented Nuclei (%) [5]: 1.93% and 3.61%
- Population Healthy Nuclei (%) [5]: 85.65% and 55.67%
- Population Hoechst High Intensity Objects (%) [5]: 0.09% and 1.52%
- Population Membrane Permeable-Phenotype (%) [5]: 4.73% and 1.85%
- Population Mitochondria Different-Phenotype (%) [5]: 13.1% and 24.07%
- Population Mitotic Cells (%) [5]: 89.63% and 86.08%
- Population Normal (%) [5]: 99.91% and 98.48%
- Population Fragmented Nuclei (%) [6]: 1.97% and 2.88%
- Population Healthy Nuclei (%) [6]: 88.86% and 79.5%
- Population Hoechst High Intensity Objects (%) [6]: 0% and 2.11%
- Population Membrane Permeable-Phenotype (%) [6]: 4.71% and 1.81%
- Population Mitochondria Different-Phenotype (%) [6]: 9.16% and 21.72%
- Population Mitotic Cells (%) [6]: 88.79% and 63.27%
- Population Normal (%) [6]: 100% and 97.89%
- Population Pyknosed Nuclei (%) [6]: 9.16% and 17.63%

Structure (SMILES): O=C(Nc1cc(C(F)(F)F)ccc1N1CCCCC1)c1ccncc1
- Population Apoptotic (%) [1]: 16.06% and 9.24%
- Population Fragmented Nuclei (%) [1]: 3.1% and 6.12%
- Population Hoechst High Intensity Objects (%) [1]: 0%
- Population Membrane Permeable-Phenotype (%) [1]: 0% and 10.53%
- Population Mitochondria Different-Phenotype (%) [1]: 30.11% and 10.53%
- Population Mitotic Cells (%) [1]: 83.94% and 90.76%
- Population Normal (%) [1]: 100%
- Population Pyknosed Nuclei (%) [1]: 42.41% and 80.95%
- Total Cell Count [1]: 323 and 147
- Population Apoptotic (%) [2]: 17.75% and 24.64%
- Population Fragmented Nuclei (%) [2]: 2.03% and 4.49%
- Population Healthy Nuclei (%) [2]: 48.84% and 17.98%
- Population Hoechst High Intensity Objects (%) [2]: 0.29% and 0%
- Population Membrane Permeable-Phenotype (%) [2]: 0% and 3.12%
- Population Mitochondria Different-Phenotype (%) [2]: 41.07% and 18.75%
- Population Mitotic Cells (%) [2]: 82.25% and 75.36%
- Population Normal (%) [2]: 99.71% and 100%
- Population Pyknosed Nuclei (%) [2]: 49.13% and 77.53%
- Population Tubulin-Different-Phenotype (%) [2]: 26.79% and 53.12%
- Total Cell Count [2]: 345 and 178
- Population Apoptotic (%) [3]: 12.5% and 17.7%
- Population Fragmented Nuclei (%) [3]: 1.79% and 1.82%
- Population Healthy Nuclei (%) [3]: 72.45% and 29.7%
- Population Hoechst High Intensity Objects (%) [3]: 0%
- Population Membrane Permeable-Phenotype (%) [3]: 1.48% and 2.04%
- Population Mitochondria Different-Phenotype (%) [3]: 13.33% and 12.24%
- Population Mitotic Cells (%) [3]: 87.5% and 82.3%
- Population Normal (%) [3]: 100%
- Population Pyknosed Nuclei (%) [3]: 25.76% and 68.48%
- Population Tubulin-Different-Phenotype (%) [3]: 11.36% and 12.24%
- Population Apoptotic (%) [4]: 30.61% and 27.07%
- Population Fragmented Nuclei (%) [4]: 1.11% and 2%
- Population Healthy Nuclei (%) [4]: 66.15% and 31.5%
- Population Hoechst High Intensity Objects (%) [4]: 0.22% and 0.5%
- Population Membrane Permeable-Phenotype (%) [4]: 1.68% and 0%
- Population Mitochondria Different-Phenotype (%) [4]: 34.01% and 33.33%
- Population Mitotic Cells (%) [4]: 69.39% and 72.93%
- Population Normal (%) [4]: 99.78% and 99.5%
- Population Pyknosed Nuclei (%) [4]: 32.74% and 66.5%
- Population Tubulin-Different-Phenotype (%) [4]: 39.39% and 14.29%
- Total Cell Count [4]: 450 and 201
- Population Apoptotic (%) [5]: 6.88% and 14.29%
- Population Fragmented Nuclei (%) [5]: 2.64% and 3.08%
- Population Healthy Nuclei (%) [5]: 85.29% and 66.08%
- Population Hoechst High Intensity Objects (%) [5]: 0%
- Population Membrane Permeable-Phenotype (%) [5]: 5.84% and 0.67%
- Population Mitochondria Different-Phenotype (%) [5]: 15.38% and 28.67%
- Population Mitotic Cells (%) [5]: 93.12% and 85.71%
- Population Normal (%) [5]: 100%
- Population Pyknosed Nuclei (%) [5]: 12.07% and 30.84%
- Population Apoptotic (%) [6]: 17.89% and 16.19%
- Population Fragmented Nuclei (%) [6]: 3.13% and 3.08%
- Population Healthy Nuclei (%) [6]: 80.83% and 56.54%
- Population Hoechst High Intensity Objects (%) [6]: 0% and 0.76%
- Population Membrane Permeable-Phenotype (%) [6]: 5.97% and 2.72%
- Population Mitochondria Different-Phenotype (%) [6]: 47.9% and 43.54%
- Population Mitotic Cells (%) [6]: 82.11% and 83.81%
- Population Normal (%) [6]: 100% and 99.24%
- Population Pyknosed Nuclei (%) [6]: 16.04% and 40.38%
- Total Cell Count [6]: 767 and 262
